Screening results as filed in PubChem BioAssay.
RGS4 act: potentiators or activators of RGS4. HEK293 M3R/inducible RGS4, carbachol calcium flux Fluo4; stronger effect = lower value. hit rate 0.92% among 310,000. AID 463111. B-score at 10 µM;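 active = B-score of the integrated calcium signal more than 4 SD below the library mean, with starting fluorescence not abnormally high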;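 note: negative B-score means reduced calcium response which marks RGS4 activation or potentiation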
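Detection: kinetic calcium fluorescence imaging with Fluo4-AM dye, 2 µM / Material: HEK293 cells with stable M3R and inducible RGS4 / Schedule: recording 10 s baseline at 1 Hz, 100 s post-agonist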
MrgX1 allo act: human MrgX1 positive allosteric modulation, primary screen; Q96LB2; MrgX1-HEK293, Fluo-4 calcium flux, FDSS; stronger effect = higher value; B-score at 10 µM; hit rate 0.63% among 310,000; AID 588675;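 active = plate-corrected calcium response at least 3 library SD above typical, normal starting fluorescence, not activating the receptor alone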;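 note: compound read alongside a low EC10 to EC30 dose of BAM8-22 agonist; peak minus trough fluorescence over baseline measured at the second addition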
Target sequence (Q96LB2 whole entry, looked up): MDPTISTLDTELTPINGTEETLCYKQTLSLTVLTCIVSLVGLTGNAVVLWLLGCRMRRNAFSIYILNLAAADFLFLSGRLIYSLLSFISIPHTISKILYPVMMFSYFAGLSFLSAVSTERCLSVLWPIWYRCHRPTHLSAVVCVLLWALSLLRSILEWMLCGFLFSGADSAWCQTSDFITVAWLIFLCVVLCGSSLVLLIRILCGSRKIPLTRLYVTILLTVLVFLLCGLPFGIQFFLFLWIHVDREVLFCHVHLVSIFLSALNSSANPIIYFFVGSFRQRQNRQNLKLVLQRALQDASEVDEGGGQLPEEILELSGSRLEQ
MrgX1 ag: agonists of human MrgX1 receptor. B-score at 10 µM. MrgX1-HEK293 cells, Fluo-4 calcium fluorescence, agonist mode; stronger effect = higher value. Q96LB2. hit rate 0.44% among 310,000;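 active = calcium response B-score plate-corrected fluorescence ratio at least 3 library SD, with starting fluorescence B-score inside 5 SD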
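Material: HEK293 cells stably expressing human MrgX1 receptor | Quantity: 15,000 cells per well | Times: Cells plated overnight, dye loaded 0.5 h 37 °C, 0.5 h room temperature | Measured by: Kinetic Fluo-4 NW fluorescence of intracellular calcium | Control set: Positive and negative controls per plate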
MrgX1 antag: antagonists of human MrgX1 receptor; MRGX1-HEK293 calcium flux, Fluo-4, BAM8-22 antagonism; stronger effect = lower value; Q96LB2; B-score at 10 µM; hit rate 1.3% among 310,000;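 active = calcium-response B-score plate-corrected more than 3 library SD below zero, starting fluorescence within 5 deviations, no agonist response on first addition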;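 note: peak minus trough fluorescence over baseline after final BAM8-22 challenge near maximal dose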
RGS4 inh: human RGS4 inhibition | hit rate 0.45% among 310,000 | B-score at 10 µM | AID 463165 | P49798 | HEK293 M3R/RGS4 inducible, Fluo-4 calcium flux; stronger effect = higher value; triggered by carbachol at its EC20;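 active = B-score, a plate-corrected calcium signal, over three deviations above library mean, with baseline fluorescence within five deviations of library mean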;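 note: RGS4 expression induced by doxycycline in cells with stable M3 receptor; B-score is computed from the integrated fluorescence ratio over baseline after carbachol; higher B-score means a larger calcium signal and so more RGS4 inhibition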
Target sequence (P49798 whole entry, looked up): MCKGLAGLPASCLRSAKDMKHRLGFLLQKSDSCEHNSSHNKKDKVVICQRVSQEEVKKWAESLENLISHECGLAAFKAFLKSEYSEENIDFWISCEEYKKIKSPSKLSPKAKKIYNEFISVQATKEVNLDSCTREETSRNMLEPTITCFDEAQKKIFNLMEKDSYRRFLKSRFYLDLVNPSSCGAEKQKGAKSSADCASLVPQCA
MrgX1 allo conf: human MrgX1 positive allosteric modulation, re-confirmation; activation (ratio percentage), % at 10 µM; shares compounds with MrgX1 allo act; MrgX1-HEK293, Fluo-4 calcium fluorescence, FDSS; hit rate 13% among 1,200;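 active = ratio at least 3 SD above the weak peptide control, stable starting fluorescence, no direct agonism earlier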;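 note: compound followed by low BAM8-22 agonist challenge near EC20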
MrgX1 antag conf: human MrgX1 receptor antagonism, re-confirmation screen; shares compounds with MrgX1 antag; hit rate 19% among 2,300; remaining BAM8-22 calcium response % of control (stronger effect = lower value), % at 10 µM; MrgX1-HEK293, BAM8-22 calcium flux, Fluo-4; stronger effect = lower value;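 active = remaining agonist calcium response no higher than 100% minus 3 SD of agonist-only control wells, with starting fluorescence near control levels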;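 note: agonist BAM8-22 given at a near maximal EC90 to ECmax level; peak minus minimum fluorescence divided by baseline after agonist addition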
HEK293 Ca flux: activity in parental HEK293 cells lacking MrgX1; shares compounds with MrgX1 antag; hit rate 2% among 4,000; Fluo-4 calcium fluorescence, FDSS; fluorescence ratio F(max-min)/F0 at 10 µM; AID 624111;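 active = duplicate-averaged calcium fluorescence ratio at least three times the standard deviation of buffer wells, a nonspecific response in parental cells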
HEK293 Ca counter: activity in parental HEK293 cells without MrgX1. AID 624114. shares compounds with MrgX1 antag. parental HEK293 calcium flux, Fluo-4 fluorescence ratio; stronger effect = higher value. hit rate 0.4% among 4,000. fluorescence ratio F(max-min)/F0 at 10 µM;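 active = calcium fluorescence ratio, averaged over duplicates, at least 3 SD of the buffer-well ratio, meaning a nonspecific response in receptor-free cells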;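 note: untransfected parental HEK293 lacking MrgX1 used as counterscreen for MrgX1 allosteric activators; fluorescence change taken during the second addition on a kinetic imager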
HEK293 Ca cntr2: MrgX1 activator counter-screen hit in parental HEK293 cells; shares compounds with MrgX1 antag; Fluo-4 calcium fluorescence (FDSS); stronger effect = higher value; fluorescence ratio F(max-min)/F0 at 10 µM; hit rate 8.7% among 4,000;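 active = calcium fluorescence ratio at least three times the spread of buffer wells, meaning a non-specific response in parental cells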
Hits are given with their value; n = inactive; x = no result given. Rows were chosen to be rich in hits. Some 3.5% of all compounds tested hit in one or more screens of this group.

SMILES	RGS4 act	MrgX1 allo act	MrgX1 ag	MrgX1 antag	RGS4 inh	MrgX1 allo conf	HEK293 Ca flux	HEK293 Ca counter	HEK293 Ca cntr2	others
CC(=O)OCCCNc1cc(Sc2ccc(C)cc2)c2nonc2c1[N+](=O)[O-]	n	n	n	n	n	x	x	x	x
O=[N+]([O-])c1cccc2c(N3CCCC3)ccnc12	n	n	n	n	n	x	x	x	x
CC1CN(c2cnn(C(C)C)c(=O)c2Cl)CC(C)O1 (stereo unspecified)	n	n	n	n	n	x	x	x	x
CCOC(=O)c1cc(-c2ccco2)nn1-c1ccc(C)cc1	n	n	n	n	n	x	x	x	x
CCOC(=O)c1c(-n2cnnn2)sc2c1CCCC2	n	n	n	n	n	x	x	x	x
CC(=O)Nc1ccnn1C1CCN(C(=O)c2cccc(C)c2C)CC1	n	n	n	n	n	x	x	x	x
COc1ccc(CC(=O)Nc2cc(=O)n(C)c(=O)n2C)cc1OC	n	6.6	n	n	n	n	n	n	n
C=CCc1ccccc1Oc1cc(F)nc(N)n1	n	15.3	n	n	n	9.9%	n	n	n
O=C(Nc1nnc(-c2ccccc2Cl)o1)c1ccc(S(=O)(=O)N2CCCCCC2)cc1	n	8.6	n	n	n	n	n	n	n
CC(=O)NCC(=O)NC1CCCc2c1cnn2-c1ccc(C(C)(C)C)cc1 (stereo unspecified)	n	8.95	n	n	n	n	n	n	n
COc1ccc(C(=O)NCc2ccc3c(c2)OCO3)c(OC)c1	n	n	n	n	n	x	x	x	x
CN(Cc1ccccc1)Cc1nc2c(c(=O)n(C)c(=O)n2C)n1CCCc1ccccc1	n	8.1	n	n	n	n	n	n	n
Nc1nc2c(s1)COc1ccccc1-2	n	n	n	n	n	x	x	x	x
COc1cccc(CN2CC(C(=O)N(C)Cc3nc4ccc(F)cc4[nH]3)CCC2=O)c1 (stereo unspecified)	n	7	n	n	n	n	n	n	n
N=C1/C(=C/c2ccc(OCc3ccccc3F)cc2)C(=O)N=C2SC(CC(=O)N3CCOCC3)=NN12	n	35	n	n	n	21%	n	n	n
Cc1ccc(-n2c(C)c3c(C)nnc(C)c3c2C)cc1N	n	22	n	n	n	n	n	n	n
COc1cccc(NC(=S)NC(=O)/C=C/c2ccc(F)cc2)c1	n	n	n	n	n	x	x	x	x
COc1ccc2nc(NC(=S)N(C)C)sc2c1	n	12	n	n	n	n	n	n	n
CSc1ncccc1C(=O)NCc1ccc(C)cc1	n	n	n	n	n	x	x	x	x
O=C(O)C(O)(c1ccccc1)C(O)c1ccccc1 (stereo unspecified)	n	n	n	n	n	x	x	x	x
O=C(OCCN1C(=O)c2ccccc2C1=O)c1cc(S(=O)(=O)N2CCOCC2)ccc1F	n	6.8	n	n	n	n	n	n	n
Nc1cc(Nc2ccc(Br)cc2)nc(N)n1	n	7.5	n	-8.6	n	n	n	n	n	MrgX1 antag conf=n
CCOC(=O)C1=C(C)NC(C)=C(C(=O)OCC)C1c1sccc1C	n	n	n	n	n	x	x	x	x
CCOc1cccc(CNCCO)c1OCc1ccc(Cl)cc1Cl	n	n	n	n	n	x	x	x	x
O=C(CCc1nc(-c2ccccc2)c(-c2ccccc2)o1)OCc1ccc(Br)cc1	n	20	n	n	n	n	n	n	n
SMILES	RGS4 act	MrgX1 allo act	MrgX1 ag	MrgX1 antag	RGS4 inh	MrgX1 allo conf	HEK293 Ca flux	HEK293 Ca counter	HEK293 Ca cntr2	others
CCOC(=O)c1sc(NC(=O)c2ccccc2C(=O)O)c(C(=O)OCC)c1C	n	13	n	n	n	n	n	n	n
COc1cccc(Nc2ncccc2C(=O)Nc2ccccc2)c1	n	7.6	n	n	n	n	n	n	n
CC(=O)c1sc2nc(C)c3c(c2c1N)CCCC3	n	9.69	n	n	n	n	n	n	n
CCOc1ccccc1Nc1ccnc2cc(Cl)ccc12	n	11	n	n	n	n	n	n	n
COc1cccc(NC(=O)CN2C(=O)COc3ccc(Cl)cc32)c1	n	7.7	n	n	n	n	n	n	n
O=C(CCn1c(=S)oc2ccccc21)NC1CCCCCC1	n	6.97	n	n	n	n	n	n	n
O=C(CCN1CCc2ccccc2C1)Nc1ccc2c(c1)OCO2	n	n	n	n	n	x	x	x	x
CCOc1ccccc1NC(=O)CSc1ccccc1	n	6.9	n	n	n	n	n	n	n
O=C(N/C(=C/c1ccccc1)C(=O)N1CCCCC1)c1ccco1	n	n	n	n	n	x	x	x	x
O=C(c1ccccc1)C1CCN(C(=O)c2ccco2)CC1	n	n	n	n	n	x	x	x	x
O=C(CSc1ccccc1)Nc1ccccc1N1CCOCC1	n	8.5	n	n	n	n	n	n	n
CCN(CC)S(=O)(=O)c1cccc(NC(=O)COC(=O)C2CC3C=CC2C3)c1 (stereo unspecified)	n	6.5	n	n	n	n	n	n	n
Cc1oc(-c2cccc(F)c2)nc1CN(Cc1ccccc1)C[C@@H]1CCC(=O)N1	n	n	n	n	n	x	x	x	x
CCOC(=O)c1cccc(NC(=O)c2cc(C)nn2-c2ccccc2)c1	n	n	n	n	n	x	x	x	x
COc1cc(CN(C(=O)c2cccs2)C2CCS(=O)(=O)C2)cc(OC)c1OC (stereo unspecified)	n	n	n	n	n	x	x	x	x
O=C(CCc1ccccc1O)N/N=C/c1ccc(Sc2cccc3cccnc23)o1	n	n	n	n	n	x	x	x	x
Cc1cccc(NC(=O)C23CCC(C)(C2Br)C3(C)C)c1 (stereo unspecified)	n	19.8	n	n	n	n	n	n	n
Cc1ccn2c(NC3CCCC3)c(-c3ccncc3)nc2c1	n	7.3	n	n	n	14%	n	n	n
CC(=O)c1sc(N2CCOCC2)nc1-c1ccccc1	n	12	n	n	n	n	n	n	n
CCN(CC)Cc1nc2c(c(=O)[nH]1)C1(CCCCC1)Cc1ccccc1-2	n	n	n	n	n	x	x	x	x
COc1cc(-c2noc(C)c2-c2ccc(N(C)C)nc2)cc(OC)c1OC	n	7.7	n	-5	n	n	n	n	n	MrgX1 antag conf=n
COc1ccc(Cl)cc1S(=O)(=O)N1CCN(c2ccc(F)cc2)CC1	n	17	n	n	n	n	n	n	n
